Laboratory results reported in ChEMBL document CHEMBL1156231, “Alkylation of a human telomere sequence by heterotrimeric chlorambucil PI polyamide conjugates” (Bioorg Med Chem, 2010).
The source made the active and inactive calls. The calls are words filed in the database; no cut-off is given here.

Tests used:
Nucleic Acid [1] = assay: Binding affinity to human telomeric DNA expressed in Escherichia coli DH5alpha assessed as alkylation of G rich 5^-GGTTAGGGTTA-3^ strand at 50 to 200 nM after 24 hrs by PAGE
Method in brief: (§1)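 5'-Texas Red-labelled telomere-containing DNA fragment (insert cloned and propagated in E. coli DH5a, PCR-amplified, purified), alkylated with conjugate at various concentrations in 5 mM sodium phosphate buffer pH 7.0, 10% DMF, room temperature, 24 h. Reaction stopped with calf thymus DNA and heating 95 °C, 5 min. Alkylation sites read by high-resolution denaturing polyacrylamide gel electrophoresis.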

Nucleic Acid [2] = assay: Binding affinity to human telomeric DNA expressed in Escherichia coli DH5alpha assessed as alkylation of complementary C rich site at 50 to 200 nM after 24 hrs by PAGE analysis; method in brief: as §1
Nucleic Acid [3] = assay: Binding affinity to human telomeric DNA expressed in Escherichia coli DH5alpha assessed as alkylation of G and C rich strand at 10 nM after 24 hrs by PAGE analysis; method in brief: as §1

With `CN(C)CCCNC(=O)c1nc(NC(=O)c2nc(NC(=O)c3nc(NC(=O)CCNC(=O)CCNC(=O)c4nc(NC(=O)c5nc(NC(=O)c6nc(NC(=O)CCCc7ccc(N(CCCl)CCCl)cc7)cn6C)cn5C)cn4C)cn3C)cn2C)cn1C` the Activity (Nucleic Acid [1]) was “inactive”, the Activity (Nucleic Acid [2]) was “Active” and the Activity (Nucleic Acid [3]) was “Active”.
